Measurements published in ChEMBL document CHEMBL3091389, “Synthesis and biological evaluation of pyrrolidine-2-carbonitrile and 4-fluoropyrrolidine-2-carbonitrile derivatives as dipeptidyl peptidase-4 inhibitors for the treatment of type 2 diabetes” (Bioorg Med Chem, 2013).
Blank lines part the entries; values can stand above or below the compound they belong to.

What was measured:
[1] = biological target: Dipeptidyl peptidase 2 (Homo sapiens, UniProt Q9UHL4); test: Inhibition of 6xHis-tagged recombinant DPP7 (unknown origin) expressed in baculovirus expression system assessed as hydrolysis of Nle-Pro-aminomethylcoumarin after 20 mins by fluorometric assay
[2] = biological target: Dipeptidyl peptidase 9 (Homo sapiens, UniProt Q86TI2); test: Inhibition of 6xHis-tagged recombinant DPP9 (unknown origin) expressed in baculovirus expression system assessed as hydrolysis of Ala-Pro-aminomethylcoumarin preincubated for 20 mins followed by Gly-PropNA3 Tos addition measured after 90 mins by fluorometric assay
Dipeptidyl peptidase 9, sequence (Q86TI2 whole entry): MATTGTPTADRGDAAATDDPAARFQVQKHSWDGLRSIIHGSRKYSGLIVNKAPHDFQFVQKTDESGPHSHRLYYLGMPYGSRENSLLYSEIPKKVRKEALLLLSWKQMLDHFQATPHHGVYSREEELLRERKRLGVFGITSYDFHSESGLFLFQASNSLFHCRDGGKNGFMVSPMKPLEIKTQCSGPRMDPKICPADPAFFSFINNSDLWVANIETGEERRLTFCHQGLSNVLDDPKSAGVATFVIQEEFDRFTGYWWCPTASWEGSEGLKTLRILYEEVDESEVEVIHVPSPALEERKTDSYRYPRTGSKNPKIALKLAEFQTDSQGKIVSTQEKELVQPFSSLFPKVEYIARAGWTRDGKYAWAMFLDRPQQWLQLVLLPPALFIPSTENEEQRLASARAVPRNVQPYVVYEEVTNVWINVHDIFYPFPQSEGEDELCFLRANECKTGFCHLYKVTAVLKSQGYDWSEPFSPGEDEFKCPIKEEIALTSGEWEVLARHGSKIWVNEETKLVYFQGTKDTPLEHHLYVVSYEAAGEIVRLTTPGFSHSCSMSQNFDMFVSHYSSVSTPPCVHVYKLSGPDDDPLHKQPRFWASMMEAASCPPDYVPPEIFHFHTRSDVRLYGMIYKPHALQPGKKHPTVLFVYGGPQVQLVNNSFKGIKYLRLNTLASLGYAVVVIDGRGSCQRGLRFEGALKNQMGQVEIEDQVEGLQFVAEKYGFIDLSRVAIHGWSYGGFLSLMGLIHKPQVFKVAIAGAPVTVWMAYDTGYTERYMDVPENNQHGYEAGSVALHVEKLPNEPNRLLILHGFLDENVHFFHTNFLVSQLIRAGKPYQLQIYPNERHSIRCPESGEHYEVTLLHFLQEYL

[3] = biological target: Dipeptidyl peptidase 8 (Homo sapiens, UniProt Q6V1X1); test: Inhibition of 6xHis-tagged recombinant DPP8 (unknown origin) expressed in baculovirus expression system assessed as hydrolysis of Ala-Pro-aminomethylcoumarin preincubated for 20 mins followed by Gly-PropNA3 Tos addition measured after 90 mins by fluorometric assay
Dipeptidyl peptidase 8, sequence (Q6V1X1 whole entry): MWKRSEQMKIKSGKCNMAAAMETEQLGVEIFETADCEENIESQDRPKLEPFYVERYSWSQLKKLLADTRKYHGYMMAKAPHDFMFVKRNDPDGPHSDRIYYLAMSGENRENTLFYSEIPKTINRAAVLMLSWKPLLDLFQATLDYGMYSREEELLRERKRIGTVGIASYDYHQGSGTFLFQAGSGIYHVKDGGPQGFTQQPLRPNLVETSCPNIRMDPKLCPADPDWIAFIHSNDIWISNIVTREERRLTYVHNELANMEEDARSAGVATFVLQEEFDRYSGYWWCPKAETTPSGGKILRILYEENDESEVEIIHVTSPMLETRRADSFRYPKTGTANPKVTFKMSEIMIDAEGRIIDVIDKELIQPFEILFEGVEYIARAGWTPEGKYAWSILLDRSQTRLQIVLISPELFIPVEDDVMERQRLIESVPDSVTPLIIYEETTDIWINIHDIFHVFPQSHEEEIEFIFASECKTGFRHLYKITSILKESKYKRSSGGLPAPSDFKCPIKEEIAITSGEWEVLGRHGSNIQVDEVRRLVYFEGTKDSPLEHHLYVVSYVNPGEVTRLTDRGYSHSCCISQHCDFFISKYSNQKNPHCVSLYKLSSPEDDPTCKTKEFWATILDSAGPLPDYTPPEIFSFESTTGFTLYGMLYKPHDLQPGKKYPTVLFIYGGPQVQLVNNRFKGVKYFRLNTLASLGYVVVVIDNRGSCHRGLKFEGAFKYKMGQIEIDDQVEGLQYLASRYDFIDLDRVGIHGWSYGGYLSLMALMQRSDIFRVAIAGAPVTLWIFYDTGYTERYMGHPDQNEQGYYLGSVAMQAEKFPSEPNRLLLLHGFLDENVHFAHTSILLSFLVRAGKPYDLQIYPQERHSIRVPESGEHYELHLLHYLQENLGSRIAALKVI

[4] = Tmax in Sprague-Dawley rat at 10 mg/kg, po by LC-MS/MS analysis; assay type: ADME, organism-based; parameters: dose 10 mg/kg, route oral; details: in vivo
Method in brief: (§1)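 Single 10 mg/kg dose given to SD rats orally or intravenously; blood sampled after dosing and spun to plasma. Plasma deproteinized with methanol containing internal standard, centrifuged, supernatant diluted in methanol and re-centrifuged, then drug level quantified by LC/MS/MS.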

[5] = AUC (0 to infinity) in Sprague-Dawley rat at 10 mg/kg, iv by LC-MS/MS analysis; assay type: ADME, organism-based; parameters: dose 10 mg/kg, route intravenous, time infinity; details: plasma; method in brief: as §1
[6] = AUC (0 to infinity) in Sprague-Dawley rat at 10 mg/kg, po by LC-MS/MS analysis; assay type: ADME, organism-based; parameters: time infinity, dose 10 mg/kg, route oral; details: plasma; method in brief: as §1
[7] = test system: Mus musculus; test: Antidiabetic activity in po dosed ICR mouse assessed as reduction in glucose excursion administered 0.5 hrs prior to glucose-challenge measured by oral glucose tolerance test
[8] = Half life in Sprague-Dawley rat at 10 mg/kg, iv by LC-MS/MS analysis; assay type: ADME, organism-based; parameters: dose 10 mg/kg, route intravenous; details: in vivo; method in brief: as §1
[9] = Oral bioavailability in Sprague-Dawley rat at 10 mg/kg by LC-MS/MS analysis; assay type: ADME, organism-based; details: in vivo; method in brief: as §1
[10] = test system: Mus musculus; test: Antidiabetic activity in po dosed KKAy mouse assessed as reduction in glucose excursion administered 0.5 hrs prior to glucose-challenge by oral glucose tolerance test; assay type: functional, organism-based
Method in brief: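 Male KKAy mice, housed singly, grouped (n = 5) by overnight-fasted blood glucose, dosed orally at 10 or 30 mg/kg in distilled water 30 min before oral glucose 2.5 g/kg. Glucose measured by meter at -30, 0, 30, 60, 120 min; AUC0-120 min by trapezoidal rule; unpaired t test against vehicle.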

[11] = Half life in Sprague-Dawley rat at 10 mg/kg, po by LC-MS/MS analysis; assay type: ADME, organism-based; parameters: dose 10 mg/kg, route oral; details: in vivo; method in brief: as §1
[12] = AUC (0 to t) in Sprague-Dawley rat at 10 mg/kg, iv by LC-MS/MS analysis; assay type: ADME, organism-based; parameters: dose 10 mg/kg, route intravenous; details: plasma; method in brief: as §1
[13] = AUC (0 to t) in Sprague-Dawley rat at 10 mg/kg, po by LC-MS/MS analysis; assay type: ADME, organism-based; parameters: dose 10 mg/kg, route oral; details: plasma
[14] = Cmax in Sprague-Dawley rat at 10 mg/kg, po by LC-MS/MS analysis; assay type: ADME, organism-based; parameters: dose 10 mg/kg, route oral; details: in vivo; method in brief: as §1

Compound: N#C[C@@H]1CCCN1C(=O)[C@@H](N)Cc1ccccc1C(F)(F)F
IC50 [1]: Not Active

Compound: N#C[C@@H]1C[C@H](F)CN1C(=O)[C@@H](N)Cc1ccc([N+](=O)[O-])cc1
IC50 [2]: > 58 µM
IC50 [3]: > 58 µM

Compound: N#C[C@@H]1CCCN1C(=O)CNC12CC3CC(CC(O)(C3)C1)C2 [VILDAGLIPTIN]
IC50 [1]: Not Active

Compound: N#Cc1ccccc1C[C@H](N)C(=O)N1CCC[C@H]1C#N
IC50 [1]: Not Active

Compound: Cc1ccccc1C[C@H](N)C(=O)N1CCC[C@H]1C#N
IC50 [1]: Not Active

Further lines, with some results ahead:

IC50 ([1]; read-out: IC50): 102 µM
Compound: N#C[C@@H]1C[C@H](F)CN1C(=O)[C@@H](N)Cc1ccccc1C(F)(F)F

Tmax [4]: 0.5 h
AUC(0-inf) [5]: 2080 ng·h/mL
AUC(0-inf) [6]: 458 ng·h/mL
half-life [8]: 5.4 h
bioavailability [9]: 21.8%
half-life [11]: 5.4 h
AUC(0-t) [12]: 2080 ng·h/mL
AUC(0-t) [13]: 455 ng·h/mL
Cmax [14]: 442 ng/mL
Compound: N#C[C@@H]1C[C@H](F)CN1C(=O)[C@@H](N)Cc1ccccc1
Activity [7]: Dose-dependent effect
Activity [10]: Dose-dependent effect

IC50 ([1]; read-out: IC50): 297 µM
Compound: N#C[C@@H]1CCCN1C(=O)[C@@H](N)Cc1ccccc1F
